Data set [1] deals with MDA-MB-231. The experiment in a line: Induction of apoptosis in human MDA-MB-231 cells assessed as late apoptotic cells at 3 uM after 24 hrs by Annexin V/propidium iodide based flow cytometric analysis (reference value: 0.038%). The class given is functional. The method in brief:
(§1)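 MDA-MB-231 cells (2×10^5/well) attached 24 h, then treated 24 h with 1, 1.5, 2 or 3 µM, DMSO as control. Cells harvested, PBS-washed, resuspended in binding buffer, stained with Annexin V and PI for 30 min at 37°C in the dark, and analysed by flow cytometry for quadrant percentages; three experiments.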

Data set [2] relates to MDA-MB-231. The experiment in a line: Induction of apoptosis in human MDA-MB-231 cells assessed as early apoptotic cells at 2 uM after 24 hrs by Annexin V/propidium iodide based flow cytometric analysis (reference value: 0.94%). The class given is functional. In short, it runs like this:
as §1
(Flow cytometry measures light scatter and fluorescence of single cells or particles in a stream.)

The subject of data set [3] is MDA-MB-231. Description: Antiproliferative activity in human MDA-MB-231 cells assessed as inhibition of cell viability at 1.5 to 3 uM pretreated with 20 uM apoptosis inhibitor, Z-VAD-FMK followed by addition of compound and measured after 48 hrs by MTT assay. The class given is functional, cell-based. The settings on record: dose 1.5-3 µM. In short, it runs like this:
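MDA-MB-231 cells pretreated 1 h with necrostatin-1 (10 µM) or Z-VAD-FMK (20 µM), then exposed to compound at 1.5, 2 and 3 µM for another 48 h. Inhibition rates by MTT; inhibitors alone also tested 48 h for viability. Mean ± SD, n = 3.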

For data set [4], the system named is MDA-MB-231. The experiment in a line: Induction of apoptosis in human MDA-MB-231 cells assessed as viable cells at 2 uM after 24 hrs by Annexin V/propidium iodide based flow cytometric analysis (reference value: 99%). The data set is classed as functional. The settings on record: read-out: Activity. In short, it runs like this:
as §1

Data set [5] has as its system MDA-MB-231. Description: Induction of apoptosis in human MDA-MB-231 cells assessed as necrotic cells at 1.5 uM after 24 hrs by Annexin V/propidium iodide based flow cytometric analysis (reference value: 0.019%). The data set is classed as functional. The method in brief: as §1
The subject of data set [6] is MDA-MB-231. The experiment in a line: Induction of cell cycle arrest in human MDA-MB-231 cells assessed as accumulation at S phase at 2 uM measured after 24 hrs by propidium iodide staining based flow cytometric method (reference value: 36.25%). The class given is functional.
A short description of data set [7]: Prodrug release in human MDA-MB-231 cells assessed as increase in intracellular NO level at 25 uM measured after 2.5 hrs by total nitric oxide assay. The data set is classed as ADME, cell-based. The settings on record: mda-mb-23, 2.5 h. The method in brief:
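MDA-MB-231 (2×10^5 cells/well) cultured 24 h, then treated 2.5 h with compound at 25 µM or DMSO. Cells harvested, lysed in nitric oxide assay buffer 1 h on ice; lysate NO quantified with a total nitric oxide assay kit. Mean ± SD, n = 3.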

Data set [8] concerns MDA-MB-231. The experiment in a line: Induction of apoptosis in human MDA-MB-231 cells assessed as late apoptotic cells at 2 uM after 24 hrs by Annexin V/propidium iodide based flow cytometric analysis (reference value: 0.038%). The data set is classed as functional. In short, it runs like this: as §1
In data set [9] the test system is MDA-MB-231. The experiment in a line: Induction of apoptosis in human MDA-MB-231 cells assessed as up-regulation of Bax expression at 1.5 to 6 uM measured after 8 hrs by Western blot analysis. The class given is functional, cell-based. The settings on record: dose 1.5-6 µM. In short, it runs like this:
(§2)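 MDA-MB-231 cells (8×10^5 per 60 mm dish) attached 24 h, then exposed 8 h to 1.5, 3 or 6 µM, DMSO as control. Lysates quantified by BCA; 30 µg protein run on 4–20% SDS-PAGE, transferred to PVDF, probed for Bcl-2, Bax, Bad, cleaved caspase-9, cleaved caspase-3 and PARP, with ECL detection. Densitometric relative levels; three experiments.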
For orientation: A western blot detects proteins with antibodies after separation by electrophoresis.

The test system of data set [10] is MDA-MB-231. The experiment in a line: Induction of apoptosis in human MDA-MB-231 cells assessed as necrotic cells at 3 uM after 24 hrs by Annexin V/propidium iodide based flow cytometric analysis (reference value: 0.019%). The data set is classed as functional. In short, it runs like this: as §1
In data set [11] the test system is MDA-MB-231. Description: Induction of apoptosis in human MDA-MB-231 cells assessed as necrotic cells at 2 uM after 24 hrs by Annexin V/propidium iodide based flow cytometric analysis (reference value: 0.019%). The data set is classed as functional. The method in brief:
as §1

In data set [12] the test system is MDA-MB-231. Description: Induction of apoptosis in human MDA-MB-231 cells assessed as viable cells at 3 uM after 24 hrs by Annexin V/propidium iodide based flow cytometric analysis (reference value: 99%). The class given is functional. The settings on record: read-out: Activity. In short, it runs like this:
as §1

Data set [13] deals with MDA-MB-231. Description: Inhibition of colony formation in human MDA-MB-231 cells at 0.25 uM incubated for 24 hrs followed by culturing in fresh medium for 10 days by crystal violet staining based assay. The data set is classed as functional, cell-based. The method in brief:
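MDA-MB-231 seeded at 1.5×10^3 cells/well, 24 h attachment, then 24 h exposure to compound (0.25, 0.5, 1 µM) or DMSO; fresh medium for a further 10 days. Fixed in 4% paraformaldehyde 0.5 h at 4°C, crystal violet stained, dye dissolved in DMSO and absorbance read at 590 nm; performed three times.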

Data set [14] relates to MDA-MB-231. The experiment in a line: Induction of cell cycle arrest in human MDA-MB-231 cells assessed as accumulation at G0/G1 phase at 1.5 uM measured after 24 hrs by propidium iodide staining based flow cytometric method (reference value: 45.71%). The class given is functional.
The nature of data set [15]: Induction of intracellular reactive oxygen species generation in human MDA-MB-231 cells assessed as proportion of FL1-H positive cells at 2 uM measured after 24 hrs by DCFH-DA staining based flow cytometry analysis (reference value: 47.8%). The class given is functional, MDA-MB-23.
Data set [16] relates to MDA-MB-231. The experiment in a line: Induction of cell cycle arrest in human MDA-MB-231 cells assessed as accumulation at S phase at 1.5 uM measured after 24 hrs by propidium iodide staining based flow cytometric method (reference value: 36.25%). The data set is classed as functional.
The nature of data set [17]: Anticancer activity against human MDA-MB-231 cells assessed as inhibition of cell proliferation measured after 48 hrs by MTT assay. The class given is functional, cell-based. The conditions noted are these: MDA-MB-23, 48 h. The method in brief: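 Cells seeded at ~5,000/well, grown 24 h to partial monolayer, then exposed 48 h at 37°C, 5% CO2 to 0.5, 1, 2, 4, 10 and 20 µM (DMSO ≤0.1%). MTT final 0.5 mg/ml for 4 h, formazan dissolved in DMSO, A570. Survival expressed as % of untreated control; IC50 from dose-response curves; three independent experiments. MDA-MB-231, MCF-7, HepG2 in DMEM; A549 and LO-2 in RPMI-1640; 10% FBS.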

Data set [18] is described as follows: Antiproliferative activity against human MDA-MB-231 cells assessed as inhibition of cell proliferation rate at 4 uM measured after 48 hrs by MTT assay. The data set is classed as functional. The settings on record: MDA-MB-23. The method in brief: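 MDA-MB-231 cells in DMEM with 10% FBS, ~5,000 cells/well, 24 h attachment, then compound for 48 h at 37°C, 5% CO2. MTT 0.5 mg/ml final for 4 h, DMSO solubilization, absorbance 570 nm; inhibition relative to untreated cells; experiments done three times.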
A general note: Formazan colour is commonly taken as a measure of viable cells.

For data set [19], the system named is MDA-MB-231. Description: Induction of mitochondrial membrane potential depolarization in human MDA-MB-231 cells assessed as proportion of cells with depolarized MMP at 1 uM incubated for 18 hrs by JC-1 staining based flow cytometry (reference value: 0.72%). The class given is functional.
Data set [20] concerns MDA-MB-231. The experiment in a line: Induction of apoptosis in human MDA-MB-231 cells assessed as viable cells at 1.5 uM after 24 hrs by Annexin V/propidium iodide based flow cytometric analysis (reference value: 99%). The settings on record: read-out: Activity. The class given is functional. The method in brief:
as §1

For another data set, the system named is MDA-MB-23. Description: Induction of mitochondrial membrane potential depolarization in human MDA-MB-231 cells incubated for 18 hrs by JC-1 staining based flow cytometry. The class given is functional, cell-based. The conditions noted are these: dose 1-2 µM.
In data set [21] the test system is MDA-MB-231. The experiment in a line: Induction of apoptosis in human MDA-MB-231 cells assessed as increase in cleaved PARP protein expression incubated for 8 hrs by Western blot analysis. The class given is functional, cell-based. The conditions noted are these: dose 1.5-6 µM. The method in brief:
as §2

Active and inactive are the calls of the source. The calls are words filed in the database; no cut-off is given here.

What is called inhibition is how much of the control response was suppressed. For orientation: IC50 means the concentration needed to halve the response being measured. Regarding `COc1cc2cc(N)c(=O)oc2cc1OCCCOc1no[n+]([O-])c1S(=O)(=O)c1ccccc1`, the Activity in the data set on MDA-MB-231 [1] is 20.5%; in the data set with MDA-MB-231 [2], 12.9%; in the data set with MDA-MB-231 [5], 0.31%; in the data set on MDA-MB-231 [6], 20.82%; in the data set on MDA-MB-231 [8] it was 15.8%; in the data set with MDA-MB-231 [10], 0.31%. For the same compound, the Activity in the data set with MDA-MB-231 [11] is 0.2%; with MDA-MB-231 [14] it was 41.85%; in data set [15] it was 88.8%; in the data set with MDA-MB-231 [16], 22.92%; in the data set with MDA-MB-231 [19] it was 5.4%; in the data set with MDA-MB-23, “Dose-dependent effect”. In addition, in the data set with MDA-MB-231 [21], the Activity result was “Dose-dependent effect”. Besides, in the data set with MDA-MB-231 [3], the outcome was inactive. Further, the viability at 2 µM in the data set with MDA-MB-231 [4] is 71.1%. Moreover, in [7], the Drug metabolism entry is reported as “Metabolite_Detected”. In addition, the outcome with MDA-MB-231 [9] was Active. Moreover, in the data set on MDA-MB-231 [12], the viability at 3 µM stood at 65.6%. Also, the inhibition entry in the data set on MDA-MB-231 [13] is “Active”. Moreover, in data set [17], the IC50 was determined as 1.23 µM. In data set [18], the inhibition at 4 µM was 91.2%. In addition, in the data set on MDA-MB-231 [20], the viability at 1.5 µM worked out at 75.7%.

Source of the values: ChEMBL document CHEMBL4765333, “Novel NO-releasing scopoletin derivatives induce cell death via mitochondrial apoptosis pathway and cell cycle arrest” (Eur J Med Chem, 2020).
